Where a chain is given by its changes, count along the chain named.
What was measured:
Assay type in all cases: in vitro ADME
[1] = Metabolite identification, overnight incubation with pooled human liver cytosol; conditions: 200 µM EXE, 18-h incubation, 7.5 µg pooled human liver cytosol, PBS pH 7.4, 37°C, NADPH regeneration system
AKR1C4 Gly135Glu = target: T1, AKR1C4 Gly135Glu (Homo sapiens, UniProt P17516, G135E); assay: Kinetics of EXE reduction to 17β-DHE, recombinant AKR1C4 Gly135Glu; conditions: for VMAX: normalized to enzyme purity
T1 sequence (P17516 1-323 G135E): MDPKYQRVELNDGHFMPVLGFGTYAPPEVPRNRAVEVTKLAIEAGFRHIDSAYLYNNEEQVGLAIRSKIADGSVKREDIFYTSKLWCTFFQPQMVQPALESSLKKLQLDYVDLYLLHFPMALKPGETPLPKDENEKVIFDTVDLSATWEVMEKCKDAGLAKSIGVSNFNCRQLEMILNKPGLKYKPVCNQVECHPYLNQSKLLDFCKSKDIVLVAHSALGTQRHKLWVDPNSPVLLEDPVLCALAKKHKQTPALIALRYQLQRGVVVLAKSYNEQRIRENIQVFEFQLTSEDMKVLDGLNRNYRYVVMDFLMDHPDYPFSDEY

AKR1C3 = AKR1C3 (Homo sapiens, UniProt P42330); assay: Metabolite identification, overnight incubation with recombinant AKR1C3; conditions: 200 µM EXE, 18-h incubation, 1.5 µg recombinant AKR1C3
In short: (§1)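 Wildtype enzyme was His-tagged, expressed in E. coli BL21 (IPTG induction), Ni-NTA purified and dialysed against PBS. It was stopped with ice-cold acetonitrile and centrifuged. UPLC/ESI+ full scan (m/z 100–450) was followed by targeted MS/MS transitions. Retention times were matched to synthetic 17α/17β-dihydro standards.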

CBR1 = target: T2, CBR1 (Homo sapiens, UniProt P16152); assay: Metabolite identification, overnight incubation with recombinant CBR1; conditions: 200 µM EXE, 18-h incubation, 1.5 µg recombinant CBR1
T2 sequence (P16152 1-277): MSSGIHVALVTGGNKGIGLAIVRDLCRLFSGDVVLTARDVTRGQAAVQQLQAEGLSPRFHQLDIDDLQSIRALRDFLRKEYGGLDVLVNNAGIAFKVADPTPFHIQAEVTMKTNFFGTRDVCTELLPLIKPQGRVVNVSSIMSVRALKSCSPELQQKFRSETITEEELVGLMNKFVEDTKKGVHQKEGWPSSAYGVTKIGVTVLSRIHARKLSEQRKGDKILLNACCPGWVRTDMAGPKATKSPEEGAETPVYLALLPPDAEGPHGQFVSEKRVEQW
In short: as §1

AKR1C2 = AKR1C2 (Homo sapiens, UniProt P52895); assay: Metabolite identification, overnight incubation with recombinant AKR1C2; conditions: 200 µM EXE, 18-h incubation, 1.5 µg recombinant AKR1C2
In short: as §1

AKR1C4 Ser145Cys = target: T3, AKR1C4 Ser145Cys (Homo sapiens, UniProt P17516, S145C); assay: Kinetics of EXE reduction to 17β-DHE, recombinant AKR1C4 Ser145Cys
T3 sequence (P17516 1-323 S145C): T1 sequence (P17516 1-323 G135E) with E135G, S145C

AKR1C2 Phe46Tyr = target: T4, AKR1C2 Phe46Tyr (Homo sapiens, UniProt P52895, F46Y); assay: Kinetics of EXE reduction to 17β-DHE, recombinant AKR1C2 Phe46Tyr; conditions: VMAX/KM
T4 sequence (P52895 1-323 F46Y): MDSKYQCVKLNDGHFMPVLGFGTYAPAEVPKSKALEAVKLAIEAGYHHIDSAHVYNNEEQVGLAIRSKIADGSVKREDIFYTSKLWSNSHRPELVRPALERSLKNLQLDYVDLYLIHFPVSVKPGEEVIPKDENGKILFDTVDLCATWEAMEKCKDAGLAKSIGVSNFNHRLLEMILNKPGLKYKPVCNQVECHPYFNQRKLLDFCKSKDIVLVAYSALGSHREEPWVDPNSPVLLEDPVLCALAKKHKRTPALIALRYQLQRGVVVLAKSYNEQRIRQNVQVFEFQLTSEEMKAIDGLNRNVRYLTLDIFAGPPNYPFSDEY

AKR1C3, sequence (P42330 whole entry): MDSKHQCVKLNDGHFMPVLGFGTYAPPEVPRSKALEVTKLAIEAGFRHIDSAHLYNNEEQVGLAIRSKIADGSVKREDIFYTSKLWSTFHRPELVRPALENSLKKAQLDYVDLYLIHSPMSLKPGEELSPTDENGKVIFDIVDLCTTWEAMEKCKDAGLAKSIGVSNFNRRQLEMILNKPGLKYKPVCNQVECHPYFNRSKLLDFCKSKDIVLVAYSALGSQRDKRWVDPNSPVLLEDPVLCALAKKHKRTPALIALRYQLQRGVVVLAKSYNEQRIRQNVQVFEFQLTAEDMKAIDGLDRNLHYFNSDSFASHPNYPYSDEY
AKR1C2, sequence (P52895 whole entry): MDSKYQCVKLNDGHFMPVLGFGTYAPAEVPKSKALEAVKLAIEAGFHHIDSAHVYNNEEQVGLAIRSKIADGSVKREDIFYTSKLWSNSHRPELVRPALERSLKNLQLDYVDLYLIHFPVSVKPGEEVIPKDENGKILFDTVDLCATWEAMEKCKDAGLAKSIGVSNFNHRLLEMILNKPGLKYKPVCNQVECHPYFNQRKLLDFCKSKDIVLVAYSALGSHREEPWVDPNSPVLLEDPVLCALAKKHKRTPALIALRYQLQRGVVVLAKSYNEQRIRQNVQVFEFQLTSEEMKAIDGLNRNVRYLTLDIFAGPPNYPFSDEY

- Km (AKR1C4 Gly135Glu; AKR1C4 Gly135Glu (rs11253043), 17β-DHE formation): 311 ± 75.7 µM
- CLINT (AKR1C4 Gly135Glu; AKR1C4 Gly135Glu, VMAX/KM): 6e-05 µL/min/mg
- VMAX (AKR1C4 Gly135Glu; AKR1C4 Gly135Glu): 19.1 ± 4.2 picomoles·min^−1·mg^−1
- VMAX (AKR1C4 Gly135Glu; AKR1C4 Gly135Glu, listed as EXE): 19.1 ± 4.2 picomoles·min^−1·mg^−1
- VMAX of AKR1C4 Gly135Glu relative to wildtype (AKR1C4 Gly135Glu; faster than wildtype AKR1C4): 8 fold
- metabolites formed (AKR1C3): only 17β-DHE formation
- metabolites formed (CBR1): both stereoisomers of DHE
- metabolites formed (AKR1C2): only 17β-DHE formation
- Km (AKR1C4 Ser145Cys; AKR1C4 Ser145Cys (rs3829125), 17β-DHE formation): 9.6 ± 2.4 µM
- CLINT (AKR1C4 Ser145Cys; AKR1C4 Ser145Cys, VMAX/KM): 0.00061 µL/min/mg
- VMAX (AKR1C4 Ser145Cys; AKR1C4 Ser145Cys, normalized to enzyme purity): 5.9 ± 1.1 picomoles·min^−1·mg^−1
- CLINT (AKR1C2 Phe46Tyr): 0.0078 µL/min/mg
Compound: C=C1C[C@@H]2[C@H](CC[C@]3(C)C(=O)CC[C@@H]23)[C@@]2(C)C=CC(=O)C=C12 [exemestane, 6-methylenandrosa-1,4-diene-3-17-dione]
- metabolite formed [1]: 17β-DHE although a lesser amount of 17α-DHE was detected as well

— PMC5088049 (Pharmacogenetics and genomics, 2016)
